Where two headings read alike, the source gives them in different places.
Assays:
[1] = target: GluN1/GluN2A receptors (Rattus norvegicus, UniProt P35439+Q00959); type: cell-based
How it was run: (§1)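 Xenopus laevis oocytes were injected with GluN1a:GluN2 RNA at a 1:3 molar ratio (15-30 ng total; 10-20-fold more for CTD-deleted subunits) and kept in ND-96 at 17 °C for 1-5 days. TEVC was run at -60 mV in 116 mM NaCl, 2 mM KCl, 0.3 mM BaCl2, 5 mM HEPES, pH 7.4. […] Full-length controls came from the same batch and day; mean ± s.e.m.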

[2] = target: GluN1/GluN2B receptors (Rattus norvegicus, UniProt P35439+Q00960); type: cell-based
[3] = target: GluN1/GluN2C receptors (Rattus norvegicus, UniProt P35439+Q00961); type: cell-based
How it was run: (§2)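 Oocytes expressed wild-type GluN1a/GluN2 receptors from 15-30 ng RNA (1:3 molar) and were held in ND-96 at 17 °C for 1-5 days. For Ca2+ chelation, 5 mM EGTA (50 nL) was injected 1-2 h before recording, with uninjected and water-injected oocytes as controls. TEVC was run at -60 mV in 116 mM NaCl, 2 mM KCl, 0.3 mM BaCl2, 5 mM HEPES (pH 7.4). […] Values are mean ± s.e.m.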

[4] = target: GluN1/GluN2D receptors (Rattus norvegicus, UniProt P35439+Q62645); type: cell-based
How it was run: as §2

[5] = target: GluN1/GluN2A^ΔCTD receptors (Rattus norvegicus, UniProt P35439+Q00959); type: cell-based
How it was run: as §1

[6] = target: GluN1/GluN2B^ΔCTD receptors (Rattus norvegicus, UniProt P35439+Q00960); type: cell-based; conditions: for % potentiation of agonist-evoked current: 10 µM L-glutamate/10 µM glycine (Fig. 2B, 4B)
[7] = target: GluN1/GluN2C^ΔCTD receptors (Rattus norvegicus, UniProt P35439+Q00961); test: Two-electrode voltage clamp of GluN2C CTD-deleted receptors; type: cell-based
How it was run: (§3)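 Xenopus laevis oocytes were injected with GluN1a and GluN2 RNA at a 1:3 molar ratio. The CTD was removed by a stop codon at GluN1 838K or GluN2C 855K, and 10-20-fold more RNA than wild type was injected. Oocytes were kept in ND-96 at 17 °C for 1-5 days. TEVC was run at -60 mV in Ba2+ buffer (pH 7.4). […] Full-length receptors were run alternately on the same day and oocyte batch. Values are mean ± s.e.m.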

[8] = target: GluN1/GluN2D^ΔCTD receptors (Rattus norvegicus, UniProt P35439+Q62645); type: cell-based
[9] = target: GluN1^ΔCTD/GluN2A receptors (Rattus norvegicus, UniProt P35439+Q00959); type: cell-based; conditions: for effect of GluN1 CTD-deletion on modulator activity at GluN2A receptors: vs GluN1^WT/GluN2A, GNE-8324 30 µM, PAS 100 µM, DQP-1105 50 µM, TCN-201 10 µM (Fig. 4E, 5G-I)
How it was run: as §1

[10] = target: GluN1^ΔCTD/GluN2B receptors (Rattus norvegicus, UniProt P35439+Q00960); type: cell-based; conditions: 100 µM compound; 10 µM L-glutamate/10 µM glycine (Fig. 2C)
How it was run: as §1

[11] = target: GluN1^ΔCTD/GluN2C receptors (Rattus norvegicus, UniProt P35439+Q00961); type: cell-based; conditions: 100 µM compound; 10 µM L-glutamate/10 µM glycine (Fig. 2C)
How it was run: as §1

[12] = target: GluN1^ΔCTD/GluN2D receptors (Rattus norvegicus, UniProt P35439+Q62645); type: cell-based
How it was run: as §3

[13] = test system: GluN1 CTD in neurons expressing GluN1-GFP, GluN2A and GluN1-mCherry; test: CTD-FRET; type: cell-based, rat; conditions: 75 µM compound, absence of agonists, imaged 10 min after application (Fig. 8)
How it was run: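 Rat primary hippocampal neurons were transfected at DIV 7-10 with ~2 µg total DNA (GluN1-GFP, GluN2A, GluN1-mCherry) by lipofection and imaged at 16-18 DIV in 0.87x HBSS, 5 mM HEPES, 1 mM glucose, 2.5 mM MgCl2, 0.5 mM CaCl2. Baseline and 10 min post-compound two-photon FLIM images were taken, each neuron imaged twice, compounds interleaved. Lifetimes were fit single-exponential and analysed blind; two preparations pooled.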

[14] = 10 µM FSK and 1 mM IBMX for 10 minutes, 50 µM UBP684, 100 µM PS (Fig. 7B, C)
[15] = 100 µM compound, control cells for U73122 experiment (Fig. 6J)
[16] = 100 µM compound, 10 µM L-glutamate/10 µM glycine (Fig. 2B, 5A)
[17] = 100 µM compound, 10 µM L-glutamate/10 µM glycine (Fig. 2C)
[18] = 10 µM compound, 10 µM L-glutamate/10 µM glycine (Fig. 4D)
[19] = 10 µM compound, 10 µM L-glutamate/10 µM glycine (Fig. 5C)
[20] = 30 µM compound, 10 µM L-glutamate/10 µM glycine (Fig. 4A, 5B)
[21] = 10 µM compound, 10 µM L-glutamate/10 µM glycine, GluN2A^WT (Fig. 5D-F)
[22] = 10 µM compound, 10 µM L-glutamate/10 µM glycine (Fig. 5D-F)
[23] = 30 µM compound, vs WT (Fig. 5B)

GluN1/GluN2D^ΔCTD receptors, sequence (Q62645 28-869 limits assumed, stated change not applied, other chains not shown): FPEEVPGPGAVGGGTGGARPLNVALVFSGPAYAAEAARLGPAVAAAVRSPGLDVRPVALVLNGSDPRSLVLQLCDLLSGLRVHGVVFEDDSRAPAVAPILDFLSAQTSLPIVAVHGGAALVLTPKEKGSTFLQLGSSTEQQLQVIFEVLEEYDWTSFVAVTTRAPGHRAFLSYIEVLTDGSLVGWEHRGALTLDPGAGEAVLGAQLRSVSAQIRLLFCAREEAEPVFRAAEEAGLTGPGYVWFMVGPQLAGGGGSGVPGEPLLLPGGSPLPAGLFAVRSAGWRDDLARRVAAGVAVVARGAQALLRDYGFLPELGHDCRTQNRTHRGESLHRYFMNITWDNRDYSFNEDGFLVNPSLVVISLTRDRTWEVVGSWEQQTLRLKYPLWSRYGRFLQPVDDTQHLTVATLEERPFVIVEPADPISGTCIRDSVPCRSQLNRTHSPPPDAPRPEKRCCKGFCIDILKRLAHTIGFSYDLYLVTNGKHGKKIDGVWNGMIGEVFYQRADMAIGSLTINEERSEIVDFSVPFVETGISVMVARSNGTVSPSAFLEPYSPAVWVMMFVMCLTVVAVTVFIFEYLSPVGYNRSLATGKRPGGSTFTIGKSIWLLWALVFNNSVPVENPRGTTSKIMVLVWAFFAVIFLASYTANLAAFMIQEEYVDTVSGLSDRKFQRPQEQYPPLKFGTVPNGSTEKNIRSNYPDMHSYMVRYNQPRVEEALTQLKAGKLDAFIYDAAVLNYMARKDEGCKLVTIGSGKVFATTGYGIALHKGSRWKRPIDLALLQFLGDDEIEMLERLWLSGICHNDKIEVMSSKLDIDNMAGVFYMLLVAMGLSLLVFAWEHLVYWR
GluN1/GluN2C^ΔCTD receptors, sequence (Q00961 20-842, stated change not applied, other chains not shown): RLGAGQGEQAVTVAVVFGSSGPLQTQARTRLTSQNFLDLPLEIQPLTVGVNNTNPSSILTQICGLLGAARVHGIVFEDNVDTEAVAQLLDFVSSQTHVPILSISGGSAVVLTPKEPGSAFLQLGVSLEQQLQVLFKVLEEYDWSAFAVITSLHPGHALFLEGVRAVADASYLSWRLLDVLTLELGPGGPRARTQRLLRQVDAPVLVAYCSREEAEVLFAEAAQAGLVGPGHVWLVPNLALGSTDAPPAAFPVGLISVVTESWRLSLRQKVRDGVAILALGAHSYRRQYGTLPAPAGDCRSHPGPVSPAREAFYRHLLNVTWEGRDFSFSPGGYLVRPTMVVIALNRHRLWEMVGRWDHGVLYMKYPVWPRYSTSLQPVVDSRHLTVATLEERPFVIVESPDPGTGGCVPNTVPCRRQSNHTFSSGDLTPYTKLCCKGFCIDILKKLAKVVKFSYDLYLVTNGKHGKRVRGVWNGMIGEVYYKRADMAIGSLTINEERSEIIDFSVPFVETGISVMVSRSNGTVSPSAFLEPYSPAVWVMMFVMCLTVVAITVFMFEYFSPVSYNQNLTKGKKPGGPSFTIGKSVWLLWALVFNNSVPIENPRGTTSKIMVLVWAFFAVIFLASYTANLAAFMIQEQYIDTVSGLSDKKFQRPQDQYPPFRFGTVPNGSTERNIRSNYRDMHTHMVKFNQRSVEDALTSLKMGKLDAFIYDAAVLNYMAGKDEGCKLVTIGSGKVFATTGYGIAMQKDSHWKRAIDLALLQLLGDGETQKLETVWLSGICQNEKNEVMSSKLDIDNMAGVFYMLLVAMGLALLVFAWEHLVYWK
GluN1/GluN2D receptors, sequence (Q62645 28-1323, other chains not shown): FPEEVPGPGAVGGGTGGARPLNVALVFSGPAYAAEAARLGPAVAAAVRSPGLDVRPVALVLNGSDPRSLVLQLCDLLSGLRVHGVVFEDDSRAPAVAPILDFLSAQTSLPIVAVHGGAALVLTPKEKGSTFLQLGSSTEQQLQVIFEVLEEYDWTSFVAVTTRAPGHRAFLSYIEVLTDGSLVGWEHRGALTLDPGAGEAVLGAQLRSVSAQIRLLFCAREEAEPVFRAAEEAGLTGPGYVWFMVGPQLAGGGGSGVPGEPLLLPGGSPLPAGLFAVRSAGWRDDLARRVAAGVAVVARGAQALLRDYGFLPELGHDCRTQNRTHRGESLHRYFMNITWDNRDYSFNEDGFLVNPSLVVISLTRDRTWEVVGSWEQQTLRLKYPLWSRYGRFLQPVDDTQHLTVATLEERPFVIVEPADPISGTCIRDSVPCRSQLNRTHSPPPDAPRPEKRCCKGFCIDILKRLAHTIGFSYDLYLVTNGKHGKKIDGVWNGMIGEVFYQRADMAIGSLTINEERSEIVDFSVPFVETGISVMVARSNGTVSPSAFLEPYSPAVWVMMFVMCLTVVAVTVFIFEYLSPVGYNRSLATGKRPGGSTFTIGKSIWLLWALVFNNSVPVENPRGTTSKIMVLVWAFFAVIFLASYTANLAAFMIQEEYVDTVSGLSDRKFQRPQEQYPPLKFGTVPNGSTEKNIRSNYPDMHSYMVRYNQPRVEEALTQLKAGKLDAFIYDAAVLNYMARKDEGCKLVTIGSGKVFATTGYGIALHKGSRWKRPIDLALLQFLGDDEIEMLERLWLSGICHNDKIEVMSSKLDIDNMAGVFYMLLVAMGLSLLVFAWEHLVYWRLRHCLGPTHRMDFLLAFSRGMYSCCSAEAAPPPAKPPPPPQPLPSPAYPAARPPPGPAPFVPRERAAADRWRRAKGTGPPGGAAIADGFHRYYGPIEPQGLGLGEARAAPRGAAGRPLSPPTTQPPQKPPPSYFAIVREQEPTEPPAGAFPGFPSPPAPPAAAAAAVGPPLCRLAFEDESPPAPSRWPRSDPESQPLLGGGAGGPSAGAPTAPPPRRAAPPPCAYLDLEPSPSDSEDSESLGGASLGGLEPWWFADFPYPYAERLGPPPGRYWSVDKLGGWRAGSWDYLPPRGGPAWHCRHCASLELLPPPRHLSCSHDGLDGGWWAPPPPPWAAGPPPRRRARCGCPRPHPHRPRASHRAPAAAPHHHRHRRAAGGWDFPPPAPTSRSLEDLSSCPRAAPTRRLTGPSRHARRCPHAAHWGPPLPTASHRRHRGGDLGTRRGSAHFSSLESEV
GluN1/GluN2C receptors, sequence (Q00961 20-1237, other chains not shown): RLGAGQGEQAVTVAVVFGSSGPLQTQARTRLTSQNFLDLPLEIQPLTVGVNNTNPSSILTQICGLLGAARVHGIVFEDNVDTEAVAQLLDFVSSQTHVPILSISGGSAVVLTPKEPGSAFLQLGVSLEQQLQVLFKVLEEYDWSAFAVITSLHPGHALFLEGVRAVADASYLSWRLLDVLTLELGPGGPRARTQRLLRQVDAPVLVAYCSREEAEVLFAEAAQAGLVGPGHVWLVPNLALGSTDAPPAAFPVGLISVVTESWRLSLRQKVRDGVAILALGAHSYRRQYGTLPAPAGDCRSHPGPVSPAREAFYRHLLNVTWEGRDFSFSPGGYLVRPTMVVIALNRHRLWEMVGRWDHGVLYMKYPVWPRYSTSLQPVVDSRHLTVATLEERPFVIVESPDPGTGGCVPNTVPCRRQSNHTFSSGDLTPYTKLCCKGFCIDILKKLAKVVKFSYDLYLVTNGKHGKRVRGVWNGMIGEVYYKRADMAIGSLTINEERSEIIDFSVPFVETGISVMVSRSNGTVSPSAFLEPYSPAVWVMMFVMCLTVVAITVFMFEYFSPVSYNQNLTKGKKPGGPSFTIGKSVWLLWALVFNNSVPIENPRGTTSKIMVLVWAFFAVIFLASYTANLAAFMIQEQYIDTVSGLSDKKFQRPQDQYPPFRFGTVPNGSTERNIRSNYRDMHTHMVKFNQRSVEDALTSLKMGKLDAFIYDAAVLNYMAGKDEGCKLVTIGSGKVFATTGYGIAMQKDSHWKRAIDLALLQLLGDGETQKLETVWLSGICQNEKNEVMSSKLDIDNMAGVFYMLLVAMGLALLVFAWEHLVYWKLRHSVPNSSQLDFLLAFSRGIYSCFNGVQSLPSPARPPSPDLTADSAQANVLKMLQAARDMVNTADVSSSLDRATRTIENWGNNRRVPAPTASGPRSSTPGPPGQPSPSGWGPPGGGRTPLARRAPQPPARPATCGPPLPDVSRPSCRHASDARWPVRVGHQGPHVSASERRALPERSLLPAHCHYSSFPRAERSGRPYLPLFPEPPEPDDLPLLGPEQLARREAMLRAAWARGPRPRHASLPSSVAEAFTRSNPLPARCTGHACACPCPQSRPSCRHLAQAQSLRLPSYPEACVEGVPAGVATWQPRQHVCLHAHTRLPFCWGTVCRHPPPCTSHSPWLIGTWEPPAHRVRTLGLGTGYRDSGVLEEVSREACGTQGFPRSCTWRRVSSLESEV
GluN1^ΔCTD/GluN2D receptors, sequence (Q62645 28-1323, stated change not applied, other chains not shown): as the sequence (Q62645 28-1323, other chains not shown) above
GluN1^ΔCTD/GluN2C receptors, sequence (Q00961 20-1237, stated change not applied, other chains not shown): as the sequence (Q00961 20-1237, other chains not shown) above

## 5-Pregnen-3β-ol-20-onesulphate [PS]
[1]; [14]
  effect of PKA activation on % potentiation: unchanged
[1]; [15]
  % potentiation of agonist-evoked current: 45 ± 3%
[1]; 5 mM EGTA injected vs controls (Fig. 6E)
  effect of EGTA injection on modulation: no significant effect
[2]; 2 µM PMA for 10 minutes, 50 µM UBP684, 100 µM PS (Fig. 7E, F)
  effect of PKC activation by PMA on PAM activity: unaffected
[2]; [14]
  effect of PKA activation on % potentiation: unchanged
[2]; [15]
  % potentiation of agonist-evoked current: 82 ± 10%
[2]; 5 mM EGTA injected vs controls (Fig. 6F)
  effect of EGTA injection on modulation: no significant effect
[3]; 5 mM EGTA injected vs controls (Fig. 6C, G)
  effect of EGTA injection on potentiation/modulation: no significant effect
[4]; 10 µM L-glutamate/10 µM glycine, WT GluN1/GluN2D (Fig. 3)
  IC50: 149.8 ± 18.0%
[4]; 5 mM EGTA injected vs controls (Fig. 6D, H)
  effect of EGTA injection on potentiation/modulation: no significant effect
[5]; 2 µM PMA for 10 minutes, 50 µM UBP684, 100 µM PS (Fig. 7G, H)
  effect of PKC activation by PMA on PAM activity: significantly increased
[5]; [16]
  % inhibition of agonist-evoked current: 23 ± 4%
[5]; all doses, the lowest being 3 µM, 10 µM L-glutamate/10 µM glycine (Fig. 3)
  modulation in dose-response experiment: NAM activity at all doses
[6]; 100 µM compound
  % potentiation of agonist-evoked current: 74 ± 10%
[7]; [16]
  % inhibition of agonist-evoked current: 89 ± 2%
[8]; 10 µM L-glutamate/10 µM glycine (Fig. 3)
  IC50: 76.7 ± 19.1%
[8]; [16]
  % inhibition of agonist-evoked current: 49 ± 8%
[9]; [17]
  % potentiation of agonist-evoked current: 32 ± 4%
[10]
  % potentiation of agonist-evoked current: 156 ± 25%
[11]
  % inhibition of agonist-evoked current: 66 ± 5%
[12]; [17]
  % inhibition of agonist-evoked current: 45 ± 6%
[13]
  change of GluN1-GFP fluorescence lifetime (movement of the GluN1 CTD): did not affect

## COc1ccc(OCC2c3cc(OC)c(OC)cc3CCN2C(=O)c2cccc(Cl)c2)cc1 (stereo not drawn) [CIQ]
[3]; 10 µM compound, 10 µM L-glutamate/10 µM glycine, GluN2C^WT (Fig. 4D)
  % potentiation of agonist-evoked current: 89 ± 8%
[4]; 10 µM compound, 10 µM L-glutamate/10 µM glycine, GluN2D^WT (Fig. 4D)
  % potentiation of agonist-evoked current: 72 ± 11%
[7]; [18]
  % potentiation of agonist-evoked current: 113 ± 13%
[8]; [18]
  % potentiation of agonist-evoked current: 48 ± 5%
[12]; 10 µM compound, vs wild-type GluN1/GluN2D (Fig. 4F)
  effect of GluN1 CTD-deletion on PAM activity: significantly reduced

## Cc1ccc2[nH]c(=O)c(C3=NN(C(=O)CCC(=O)O)C(c4ccc(Br)cc4)C3)c(-c3ccccc3)c2c1 (stereo not drawn) [DQP-1105]
[1]; 50 µM compound, 10 µM L-glutamate/10 µM glycine, WT (Fig. 5C)
  % inhibition of agonist-evoked current: 39 ± 3%
[3]; 10 µM compound, 10 µM L-glutamate/10 µM glycine, WT (Fig. 5C)
  % inhibition of agonist-evoked current: 69 ± 2%
[4]; 10 µM compound, 10 µM L-glutamate/10 µM glycine, GluN2D^WT (Fig. 5C)
  % inhibition of agonist-evoked current: 87 ± 1%
[5]; 50 µM compound, 10 µM L-glutamate/10 µM glycine (Fig. 5C)
  % inhibition of agonist-evoked current: 82 ± 4%
[7]; [19]
  % inhibition of agonist-evoked current: 79 ± 4%
[8]; [19]
  % inhibition of agonist-evoked current: 97 ± 2%
[9]
  effect of GluN1 CTD-deletion on modulator activity at GluN2A receptors: did not observe any effect

## CCN(Cc1cc(=O)n2c3c(sc2n1)CCC3)c1ccc(F)cc1 [GNE-8324]
[1]; 30 µM compound, 10 µM L-glutamate/10 µM glycine, GluN2A^WT (Fig. 4A)
  % potentiation of agonist-evoked current: 35 ± 4%
[5]; [20]
  % inhibition of agonist-evoked current: 11 ± 2%
[9]
  effect of GluN1 CTD-deletion on modulator activity at GluN2A receptors: unaffected

## Cc1ncc(CNC(=O)c2cnc(CNS(=O)(=O)c3ccc(F)c(Cl)c3)cn2)s1 [MPX-004]
[1]; [21]
  % inhibition of agonist-evoked current: 75 ± 8%
[5]; [22]
  % inhibition of agonist-evoked current: 29 ± 13%

## Cc1ncc(CNC(=O)c2cnc(CNS(=O)(=O)c3ccc(F)c(F)c3)c(C)n2)s1 [MPX-007]
[1]; [21]
  % inhibition of agonist-evoked current: 77 ± 9%
[5]; [22]
  % inhibition of agonist-evoked current: 36 ± 6%

## CC(=O)[C@H]1CC[C@H]2[C@@H]3CC[C@@H]4C[C@H](OS(=O)(=O)O)CC[C@]4(C)[C@H]3CC[C@]12C [PAS, 5β-pregnan-3α-ol-20-onesulphate]
[1]; 100 µM compound, 10 µM L-glutamate/10 µM glycine, GluN2A^WT (Fig. 5A)
  % inhibition of agonist-evoked current: 61 ± 3%
[2]; 100 µM compound, 10 µM L-glutamate/10 µM glycine, GluN2B^WT (Fig. 5A)
  % inhibition of agonist-evoked current: 67 ± 1%
[5]; [16]
  % inhibition of agonist-evoked current: 89 ± 2%
[6]; 100 µM compound, 10 µM L-glutamate/10 µM glycine (Fig. 5A)
  % inhibition of agonist-evoked current: 76 ± 3%
[7]; [16]
  % inhibition of agonist-evoked current: 93 ± 1%
[8]; [16]
  % inhibition of agonist-evoked current: 85 ± 5%
[9]
  effect of GluN1 CTD-deletion on modulator activity at GluN2A receptors: did not observe any effect

## COC(=O)c1ccc(C2C(C(C)=O)=C(O)C(=O)N2CCc2c(C)[nH]c3ccccc23)cc1 (stereo not drawn) [PYD-106]
[3]; 30 µM compound, 10 µM L-glutamate/10 µM glycine, GluN2C^WT (Fig. 4C)
  % potentiation of agonist-evoked current: 64 ± 4%
[7]; 30 µM compound, 10 µM L-glutamate/10 µM glycine (Fig. 4C)
  % potentiation of agonist-evoked current: 21 ± 3%

## NCCCNCCCCNCCCN [Spermine]
[6]; 100 µM compound
  % potentiation of agonist-evoked current: 57 ± 5%

## O=C(NNC(=O)c1ccc(CNS(=O)(=O)c2ccc(F)c(Cl)c2)cc1)c1ccccc1 [TCN-201]
[1]; [21]
  % inhibition of agonist-evoked current: 82 ± 2%
[5]; [22]
  % inhibition of agonist-evoked current: 53 ± 5%
[9]
  effect of GluN1 CTD-deletion on modulator activity at GluN2A receptors: did not observe any effect

## O=C(O)c1cc2cc(/C=C/c3ccccc3[N+](=O)[O-])ccc2cc1O [UBP792]
[1]; 30 µM compound, 10 µM L-glutamate/10 µM glycine, WT (Fig. 5B)
  % inhibition of agonist-evoked current: 22 ± 8%
[4]; 30 µM compound, 10 µM L-glutamate/10 µM glycine, wild-type (Fig. 5B)
  % inhibition of agonist-evoked current: 86 ± 1%
[5]; [20]
  % inhibition of agonist-evoked current: 64 ± 6%
[6]; [23]
  effect of GluN2B CTD-deletion on NAM activity: did not display a significant effect
[7]; [23]
  effect of GluN2C CTD-deletion on NAM activity: did not display a significant effect
[8]; 30 µM compound, 10 µM L-glutamate/10 µM glycine (Fig. 5B)
  % inhibition of agonist-evoked current: 68 ± 7%

Reference: publication PMC7058367 (Biochemical pharmacology, 2018)
